From ChEMBL document CHEMBL4513216, “Probing the Open Global Health Chemical Diversity Library for Multistage-Active Starting Points for Next-Generation Antimalarials” (ACS Infect Dis, 2020)

Experiment: Toxicity liver stage against HepG2, at 10uM
Type: cell-based
Parameters: test concentration 10 uM, cell line HepG2-A16-CD81EGFP
Details: human, HepG2-A16-CD81EGFP cells; read-out: INHIBITION
In short: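 Uninfected HepG2-A16-CD81EGFP cells, 3 × 10^3 per well, 1536-well, plated on prespotted compound at 10 μM final, parasite-free screening media added to match infected plates; puromycin 10 μM positive, DMSO 0.5% negative; run in parallel with 48 h PbLuc assay at 37 °C, 5% CO2; viability by CellTiter-Glo luminescence, normalized to controls.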

| Structure (SMILES) | cytotoxicity at 10 µM [%] |
| --- | --- |
| COCC(=O)NC1CC2(CCN(CCF)CC2)Oc2ccccc21 (stereo unspecified) | -0.864 |
| Cc1cccc(C(C(=O)NCc2csc(-c3ncccn3)n2)N(C)C)c1 (stereo unspecified) | 2.14 |
| NC(=O)C(c1ccc(F)cc1)N1CCN(CCO)CC1 (stereo unspecified) | -5.46 |
| Cc1cc2n(n1)CC(CNC1CCN(c3ccccn3)CC1)CN2 (stereo unspecified) | 6.09 |
| COc1c[nH]c(C(=O)Nc2nc(C(C)(C)C)cs2)cc1=O | -49.6 |
| Cc1cccc(CN2C[C@@H](CN3CCCN(C)CC3)[C@@H](CO)C2)n1 | -7.57 |
| Cc1cccc(CN(Cn2nc(C)c3c(C)onc3c2=O)C2CC2)c1 | 1.33 |
| CN(C)S(=O)(=O)N1C[C@H]2CCC[C@@]2(COCc2cccnc2)C1 | 9.19 |
| CCCN1CCC(c2nc3ccc(NCc4cccnc4)cn3n2)CC1 | -121 |
| Fc1ccc(OCCCNC2=NCCCN2)cc1 | -7.91 |
| O=C(c1ccoc1)N1CC[C@H]2OCC[C@@]2(COc2ncccc2F)C1 | -9.31 |
| CCCNc1ccc(C(=O)NCCc2cccc(OC)c2)cn1 | 0.267 |
| Cc1nccn1C1CCCN(C(=O)c2cnc[nH]2)C1 (stereo unspecified) | -5.43 |
| Cc1ccc(C(=O)N2CCN(C(=O)NC(C)Cn3ccnc3)CC2)o1 (stereo unspecified) | -1.47 |
| COCCN1CCCCC12CC(=O)N(c1ccccc1OC)C2 (stereo unspecified) | -92.6 |
| COc1ccc(OC)c2c(C)cc(N(CCO)CCO)nc12 | -114 |
| Cc1ccc2nc(CN(Cc3ccc(C)o3)C(C)C)cc(=O)n2c1 | 5.6 |
| CN(CCc1ccncc1)C(=O)C1CSCN1C(=O)C(C)(C)C (stereo unspecified) | -8.2 |
| CSC(C)C(=O)N1CCN(CC(C)(C)O)CC1 (stereo unspecified) | -10.2 |
| CCCSCC(=O)N1CCN(c2ccc(OC)cc2)CC1C (stereo unspecified) | -166 |
| COCCn1ccc2cc(NC(=O)N(C)C(C)CSC)ccc21 (stereo unspecified) | 0.08 |
| CC(C(=O)NCCc1ccc2c(c1)OCCO2)n1cncn1 (stereo unspecified) | 6.89 |
| COCC(=O)N1CCN(Cc2cc(F)cc(Br)c2)CC1 | 15.8 |

| Structure (SMILES) | cytotoxicity at 10 µM [%] |
| --- | --- |
| c1cncc(OCc2noc3c2CN(Cc2ccsc2)CC3)c1 | 4.76 |
| CCOc1ncccc1CNC(=O)N1CCCC1c1ccncc1 (stereo unspecified) | 21.2 |
| Cc1cc(CNc2ccc(C(F)(F)F)cc2)no1 | -54 |
| CC1CCN(C)c2ccccc2N1C(=O)c1ccnc(-n2cncn2)c1 (stereo unspecified) | 2.37 |
| CCc1ncc2c(n1)CN(Cc1cn3ccsc3n1)CC2 | -8.26 |
| Cn1cccc1C(=O)NCc1cn2c(n1)CN(C(=O)c1ccsc1)CC2 | -112 |
| O=C(CCCn1ccnc1)NC1CCCN(c2ccccc2Cl)C1 (stereo unspecified) | 4.86 |
| Cc1cc(N2CCC(N(C)Cc3cc(=O)c(O)co3)CC2)nc(C)n1 | 2.34 |
| CC(C)c1noc(CN2CCC3(CCCO3)CCC2=O)n1 (stereo unspecified) | 0.145 |
| CCS(=O)(=O)N1CCc2ccc(=O)n(CC3CC3)c2CC1 | 7.95 |
| O=C1CCCN1Cc1ncn2c1CN(C(=O)NC1CCCC1)CCC2 | -147 |
| O=C(Cc1c[nH]c2ccccc12)N1CCC(Nc2cccnc2)CC1 | -26.6 |
| Cc1cc(C[S+]([O-])CC(=O)NCc2cccc(Cl)c2)no1 (stereo unspecified) | -1.56 |
| O=C(C1CCN(c2ncnc3cccc(F)c23)CC1)N1CCCC1 | 3.76 |
| CCN(CC)C(=O)CNS(=O)(=O)c1cc(Br)ccc1F | -45.9 |
| Cc1cc(N2CCC(Cc3ncccn3)C2)ncn1 (stereo unspecified) | 0.146 |
| CN(C)CCN1CCO[C@@H]2CN(C(=O)Cc3ccsc3)CC[C@@H]2C1 | -119 |
| CCc1ccc(C2CC(=O)Nc3c2c(=O)n(C)c2ncnn32)cc1 (stereo unspecified) | 8.16 |
| Oc1cc(-c2nccs2)nc(C2CCN(Cc3cccs3)CC2)n1 | 16.7 |
| CCc1nc(C)c(CNC(=O)CCCN2CCCCC2)s1 | -4.65 |
| CN(Cc1cnn(C)c1)Cc1nc(CCc2ccccc2)no1 | -26.1 |
| CCOc1ccc(NC2CCN(CC(F)(F)F)C2=O)cc1C (stereo unspecified) | 1.41 |
| Cc1ccccc1CN(CCN(C)C)Cc1ccc(O)c(C(=O)O)c1 | 0.935 |

| Structure (SMILES) | cytotoxicity at 10 µM [%] |
| --- | --- |
| CN(CC1CCC1)C(=O)Nc1cccnc1-n1cncn1 | 2.86 |
| CCOc1ccc2nc(CN3CCC(CNC(C)=O)C3)ccc2c1 (stereo unspecified) | -7.23 |
| COCc1cc(NCCc2ccc(S(N)(=O)=O)cc2)n2nccc2n1 | 6.45 |
| CC(C)N(Cc1cccnc1)C(=O)CNc1ccc(C#N)cc1 | 1.44 |
| Cc1c(C)n2c(SCC(=O)N3CCCCCC3)nnc2[nH]c1=O | 0.0868 |
| CN(C)c1nc2c(c(N3CCCC4(CC3)CNC(=O)O4)n1)CCCC2 (stereo unspecified) | -1.07 |
| CC(C)N1CC[C@@](C)(O)[C@H](n2ccc(=O)[nH]c2=O)C1 | 6.61 |
| COC(=O)[C@H](C)NC(=O)Cn1ccc2ccc(F)cc21 | -0.112 |
| Fc1cccc(-c2nnn3c2COC(CNCc2nccs2)C3)c1 (stereo unspecified) | -102 |
| O=C1[C@H]2CCCC[C@H]2C(=O)N1c1cnn(Cc2cccc(F)c2)c1 | -5.24 |
| O=C(NC1CC1)c1cc(NC(=O)N2CCOCC2)ccc1Cl | -4.15 |
| COCCN1C(=O)CO[C@H]2CN(Cc3ccccc3OC)C[C@H]21 | -1.52 |
| c1cc(CN2CCC3(CCOCC3COCC3CC3)CC2)co1 (stereo unspecified) | -2.69 |
| CCC(C(=O)NC1(CN2CCOCC2)CCCC1)n1cccn1 (stereo unspecified) | 4.52 |
| O=C(NCc1nc(NC2CCCC2)c2cc(Cl)ccc2n1)c1ccoc1 | -2.99 |
| COc1ccc(CN2C[C@@H](N(C)Cc3ccco3)[C@H]3OCCC[C@H]32)cc1 | 1.18 |
| O=C(Cc1ccsc1)N1CCN(CC2CC2)c2ncccc2C1 | -101 |
| CN1CC(=O)N(c2cccnc2)CC12CCN(C(=O)C1CCCCC1)C2 (stereo unspecified) | 1.55 |
| CC(c1nc(C(C)(C)C)no1)S(=O)(=O)CC(=O)N(C)C (stereo unspecified) | -0.0515 |
| Cc1cnn(CCNCC(=O)Nc2ccc(Br)cn2)c1 | 1.9 |
| CS(=O)(=O)N1CCC(Oc2ccc(C(=O)N3CCSCC3)cc2Cl)CC1 | 16.2 |
| CCc1cccc(N2CCC(NC(=O)C3CCC3)CC2)c1 | 3.6 |
| Cc1ccc(-c2cc(C(=O)NCCC3=CCCCC3)[nH]n2)o1 | -55.1 |

| Structure (SMILES) | cytotoxicity at 10 µM [%] |
| --- | --- |
| CS(=O)(=O)NCc1ncn2c1CN(C(=O)C1CCCCC1)CCC2 | -71.2 |
| COc1ccc(C(C(=O)O)N2CCC(O)(c3cccnc3)CC2)cc1F (stereo unspecified) | 50.8 |
| CC(=O)N1CCCN(C(C(=O)O)c2ccc(C)cc2C)CC1 (stereo unspecified) | -3.98 |
| CCN(CC)c1ccc(NC(=O)NCC2CCOC2)cn1 (stereo unspecified) | 2.14 |
| Cc1ncc(-c2ccnc(SCCN(C)C)n2)c(-c2ccco2)n1 | -7.25 |
| COc1cc(CCNC(=O)NCCC2CCCO2)ccc1C (stereo unspecified) | 9.92 |
| CS(=O)(=O)Cc1nc(CN2CCCc3sccc3C2)cs1 | 7.28 |
| c1c(CN2CCCCC2)nc2n1CCN(CC1CC1)C2 | -113 |
| CCc1ccc(C(=O)N2CCCC(c3nn[nH]n3)C2)cc1 (stereo unspecified) | 4.6 |
| O=C(c1ccc(OCC2CC2)nc1)N1CCCC(n2cncn2)C1 (stereo unspecified) | -3.25 |
| CCn1ccc(C(=O)Nc2ccc3c(c2)C(C)(C)C(=O)N3C)n1 | 12.2 |
| CC(C)Cn1cc(NC(=O)NC(C)(C)c2nccs2)cn1 | 7.44 |
| Cn1cc(CN2CCCC(CCc3ccc(F)cc3F)C2)cn1 (stereo unspecified) | -10.4 |
| CCOc1ccc(C(=O)NCCCNc2ncccn2)cc1 | 11.5 |
| O=C(Nc1cnc2n1CCCC2)C1CCCN1C1CCNCC1 (stereo unspecified) | 11.6 |
| CC(NC(C)(C)CN)c1ccccc1 (stereo unspecified) | 2.62 |
| O=C(C1CCCCC1)N1CCC2(CC1)OCCO2 | 9.77 |
| CC(=O)N1CCC[C@H]1C(=O)NCCOc1cccc(Cl)c1 | -8.78 |
| O=C(CC1CC1)N1CCC2(CC(=O)N(c3cccc(F)c3)C2)C1 (stereo unspecified) | -148 |
| Cc1cnc(-c2nc(NC3CC3)ncc2-c2onc(C)c2C)cn1 | -27.9 |
| Cc1cnn(Cc2ccc(NC(=O)N[C@@H]3C=C[C@H](CO)C3)cc2)c1 | 7.76 |
| Cc1cccc(C(=O)NC(C(=O)NCc2ccc(O)nc2)C(C)C)c1 (stereo unspecified) | -7.81 |
| CCn1nc(C)c(S(=O)(=O)N(C)c2ccc(Cl)cn2)c1C | -2.13 |

| Structure (SMILES) | cytotoxicity at 10 µM [%] |
| --- | --- |
| O=C(Cc1csc(-c2ccco2)n1)N1CCN(c2cnccn2)CC1 | 0.0241 |
| Cc1cc(NC(=O)CN2CCc3cnc(C(C)C)nc3C2)on1 | -12.1 |
| COc1ccccc1S(=O)(=O)N1CC(N(C)C)Cc2ccccc21 (stereo unspecified) | 0.243 |
| CN1CC[C@@H]2[C@@H]1CCN2Cc1ccc2c(c1)OCO2 | 3.11 |
| Cc1cc(C(=O)N2C[C@@H]3COC[C@]3(CN(C)C)C2)c(C)o1 | -131 |
| C[S+]([O-])c1cccc(NC(=O)N(CCC#N)Cc2ccccn2)c1 (stereo unspecified) | 10.6 |
| CN(C)C(=O)NC[C@@H]1OC[C@H]2CN(Cc3cccc(F)c3)CC[C@H]21 | 4.93 |
| CCc1ccccc1OC1CN(C(=O)CN(C)Cc2ccncc2)C1 | -4.55 |
| CSc1ccc(C(CC(=O)O)NC(=O)c2cc(C)on2)cc1 (stereo unspecified) | -12.1 |
| CCc1nc(CC(=O)N2CCOCC2c2ncon2)cs1 (stereo unspecified) | -2.58 |
| COc1cc(-c2n[nH]c(CN)n2)cc(OC)c1OC | 2.45 |
| CCS(=O)(=O)N1CCC2(CC1)c1ncc(-c3cccnc3)n1CCN2C | -103 |
| O=C(c1cnc(NCc2sccc2Br)c(Cl)c1)N1CCCCC1 | 6.36 |
| COCCN1CCC2(CC1)CC(COC)N(c1ncccn1)C2 (stereo unspecified) | -3.53 |
| CC(C)NC(=O)[C@@H]1CCO[C@@H]2CCN(c3ncccn3)C[C@H]21 | -7.6 |
| OCc1cn(Cc2cccc(F)c2)nn1 | 8.95 |
| COC(=O)CSCc1nc(-c2ccc(Cl)cc2)no1 | 3.77 |
| CCN1CCN(C(C)CNC(=O)Nc2cnn(CC)c2)CC1 (stereo unspecified) | -12.9 |
| Cn1ccnc1CCC1CCCCN1Cc1cnc(N2CCCC2)nc1 (stereo unspecified) | 1.43 |
